Activity calls are given as the source filed them.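 Rule for the calls: active = falling signal with a fitted half-maximal concentration at most ten times the top valid dose; inconclusive = flat fit with 30 to 70 percent inhibition, or a poor fit; inactive = the rest.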
System: not listed separately
Experiment: inhibition of V. harveyi QS light output, dose response, counter-screen for LuxS inhibitor project, strain BB721, dry powder, set 4 (AID 493097)
Settings: Vibrio harveyi BB721 constitutive QS, luminescence, 9 h; at 16 µM (top of the series)
Method in brief: (§1)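 Test system – Vibrio harveyi strain BB721 with constitutively active quorum sensing · Quantity – bacteria seeded at starting optical density OD600 0.0005 · Buffer or medium – AB (autoinducer bioassay) growth medium · Incubation – 9 h exposure, 30 °C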

Structure (SMILES) | activity change, negative = inhibition
CC(=O)Nc1ccccc1NS(=O)(=O)c1cn(C)cn1 | 6.64% (inactive)
Cn1cnc(S(=O)(=O)Nc2ccccc2Cl)c1 | 12.3% (inactive)
CCc1ccc(-c2ccc(C(=O)O)n2C)cc1 | -7.36% (inactive)
COc1ccccc1NS(=O)(=O)c1cn(C)cn1 | -0.736% (inactive)
Cn1cnc(S(=O)(=O)Nc2ccccc2F)c1 | 6.38% (inactive)
Cc1ccccc1NS(=O)(=O)c1cn(C)cn1 | 5.69% (inactive)
CN(C)C(=O)c1ccccc1NS(=O)(=O)c1cn(C)cn1 | 8.65% (inactive)

System: Vibrio harveyi BB721 constitutive QS, luminescence, 9 h
Experiment: as above
Settings: not given
Method in brief: as §1

Structure (SMILES) | AC50 [µM]
C=Cn1c(C(=O)O)ccc1-c1ccc(CC)cc1 | 13.1
O=S(=O)(Nc1ccccn1)c1ccc(Oc2ccccc2)cc1 | 15.5
Cn1cnc(S(=O)(=O)Nc2ccc(OC(F)(F)F)cc2)c1 | 14.1
O=S(=O)(Nc1cccnc1)c1ccc(Oc2ccccc2)cc1 | 0.775
O=C1C=C/C(=C/Br)O1 | 3.92
